Compound activity (PubChem BioAssay)
Pf Dd2 inh – inhibitors of Plasmodium falciparum Dd2 growth; P. falciparum Dd2 growth, SYBR Green, 72 h; hits give low values; activity change, % at 10 µM; 94,000 compounds, 2.3% hits; AID 1159554; in the data active means activity change below about -80%
KDM4C inh – blocks human GASC-1 (KDM4C) demethylase activity. GST-KDM4C 2-372, H3K9me3 peptide, LANCE TR-FRET. inhibition, % at 12.5 µM. 96,000 compounds, 0.15% hits. AID 720574;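 active means mean replicate inhibition above about 25%, with at least 55% of replicates also reaching it, limit read from the data, passing the limit was not always enough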
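Assay system: GST-GASC-1 enzyme fragment 2-372 | Amount: 10 nM enzyme | Medium: HEPES buffer, pH 7.5, plus ascorbate | Reagent: H3K9me3 peptide substrate, Fe(II), 2-oxoglutarate | Doses: Single-point compound screen | Incubation: 30 min demethylation and 1 h detection at room temperature | Measured by: LANCE TR-FRET, excitation 340 nm, emissions 618 and 671 nm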
IDH1 mut inh – IDH1 R132H (human) inhibition; IDH1 R132H reductase, diaphorase/resazurin fluorescence, 60 min; inhibition, % at 10 µM; 70,000 compounds, 0.18% hits; in the data active means inhibition above about 34%
Target sequence (O75874 whole entry R132H): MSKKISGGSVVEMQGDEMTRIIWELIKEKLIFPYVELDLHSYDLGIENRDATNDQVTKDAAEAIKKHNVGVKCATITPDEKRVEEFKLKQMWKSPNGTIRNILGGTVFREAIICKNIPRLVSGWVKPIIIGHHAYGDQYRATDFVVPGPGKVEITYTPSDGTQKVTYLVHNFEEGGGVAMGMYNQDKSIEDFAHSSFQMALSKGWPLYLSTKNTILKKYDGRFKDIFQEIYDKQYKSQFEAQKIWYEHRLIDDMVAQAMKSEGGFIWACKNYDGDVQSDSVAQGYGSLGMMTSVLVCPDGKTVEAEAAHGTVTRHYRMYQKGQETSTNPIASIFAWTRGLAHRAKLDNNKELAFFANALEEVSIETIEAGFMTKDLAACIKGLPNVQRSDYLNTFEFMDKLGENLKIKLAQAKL
T cruzi growth – T. cruzi proliferation inhibition; T. cruzi beta-gal in NIH3T3, GalScreen luminescence, 90 h; inhibition, % at 8.34 µM; 77,000 compounds, 5.9% hits; AID 624255;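 active means mean inhibition above about 93%, with at least 55% of replicates each passing it, limit read from the data, passing the limit was not always enough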
Numbers stand for hits; – = inactive; · = no result given; ! = not active in a repeat. This is a sample that favours compounds with a hit; in the whole collection about 5.9% have one here.

SMILES	Pf Dd2 inh	KDM4C inh	IDH1 mut inh	T cruzi growth
COc1ccc(CNC(=O)C[C@H]2C=C[C@@H](NS(=O)(=O)c3cccc(OC)c3)[C@@H](CO)O2)cc1	-91	–	·	·
COc1ccc(CN2C[C@H](C)[C@@H](OC)CN(C)C(=O)c3ccc(NC(=O)c4nc5ccccc5s4)cc3OC[C@@H]2C)cc1	-90	–	–	–
O=C(c1ccccc1)c1ccc2nc(-c3cccc(NC(=O)C4CCCO4)c3)[nH]c2c1 (stereo not given)	·	·	–	·
COc1ccccc1C#Cc1ccc([C@@H]2[C@@H](C#N)N(C(=O)C3CCC3)[C@@H]2CO)cc1	–	–	·	–
Cc1cccc(-c2ccc([C@H]3[C@@H](CO)N4CCCCN(Cc5ccncc5)C[C@H]34)cc2)c1	–	–	·	–
O=C1COc2ccc(S(=O)(=O)NCCOc3ccccc3)cc2N1	·	·	–	·
CO[C@@H]1CN(C)C(=O)c2ccc(NC(=O)c3nc4ccccc4s3)cc2OC[C@@H](C)N(Cc2ccccc2)C[C@H]1C	-96	–	–	·
C[C@H]1CN([C@@H](C)CO)C(=O)CCCn2nncc2CO[C@@H]1CN(C)C(=O)Nc1ccc(N2CCCCC2)cc1	-90!	–	·	–
COc1ccc(-c2ccccc2[C@H]2[C@@H](C#N)N(C(=O)C3CCCCC3)[C@H]2CO)cc1	-93	–	·	·
CN(C)c1ccc2c(c1)[C@@H]1C[C@H](CC(=O)N3CCCCC3)O[C@H](CO)[C@@H]1O2	–	46	·	·
Cc1ccc(S(=O)(=O)N(C)C[C@@H]2OCCCC[C@H](C)Oc3ccc(NS(=O)(=O)c4ccccc4)cc3C(=O)N([C@@H](C)CO)C[C@@H]2C)cc1	–	–	–	109.9
Cn1c(Cc2cccc3ccccc23)nnc1SCC(=O)c1ccc(Cl)cc1	·	·	–	·
CCCC(=O)n1nc(-c2ccc(Cl)cc2)nc1NCc1ccco1	·	·	–	·
C[C@H](CO)N1C[C@H](C)[C@H](CN(C)C(=O)Nc2ccc(F)cc2)Oc2ncc(Br)cc2C1=O	–	–	34!	–
COc1ccc(C#Cc2cnc3c(c2)C(=O)N([C@H](C)CO)C[C@H](C)[C@H](CN(C)C(=O)c2ccccc2F)O3)cc1	-84	–	–	–
C/C=C/c1ccc([C@H]2[C@@H](CO)N(C(=O)CC)[C@@H]2CNCC2CCCCC2)cc1	-85	–	·	·
CCn1c(SCC(=O)Nc2ccc(C)cc2)nnc1-c1cccnc1	·	·	–	·
C[C@H](O)C#Cc1ccc([C@H]2[C@@H](CO)N3CCCCN(S(=O)(=O)c4ccccc4)C[C@H]23)cc1	–	–	·	–
C[C@H]1CN([C@@H](C)CO)C(=O)c2c(c3ccccc3n2C)-c2ccccc2CO[C@@H]1CN(C)Cc1ccc(F)cc1	-83	–	·	·
CN(C)c1ccc2c(c1)[C@H]1C[C@H](CC(=O)N3CCCCC3)O[C@H](CO)[C@H]1O2	–	31	·	·
C[C@@H]1CN([C@H](C)CO)S(=O)(=O)c2ccc(-c3cccc(F)c3)cc2O[C@H]1CN(C)C(=O)c1cccc(F)c1	–	–	–	–
N#C[C@H]1[C@@H](c2ccc(C#CC3(O)CCCC3)cc2)[C@@H](CO)N1C(=O)C1CCC1	–	–	·	–
CCCN(C)C[C@H]1Oc2ncc(C#Cc3ccc(OC)cc3)cc2C(=O)N([C@@H](C)CO)C[C@H]1C	-87	–	–	·
C[C@H](O)C#Cc1ccc([C@H]2[C@H]3CN(C(=O)c4ccc(F)cc4)CCCCN3[C@H]2CO)cc1	–	–	·	–
COc1ccc2c3c(n(C)c2c1)[C@H](CO)N(C(=O)c1ccc(F)cc1)CC31CN(C(=O)Nc2ccc(F)cc2)C1	–	–	·	·
SMILES	Pf Dd2 inh	KDM4C inh	IDH1 mut inh	T cruzi growth
COC(=O)c1ccc(NC(=O)CSc2nnc(-c3cccc(Cl)c3)n2C)cc1	·	·	–	·
COc1ccc(C#Cc2cnc3c(c2)C(=O)N([C@@H](C)CO)C[C@H](C)[C@@H](CN(C)C)O3)cc1	–	–	–	–
COc1ccc2c3c([nH]c2c1)[C@H](CO)N(S(C)(=O)=O)CC31CCN(C(=O)Nc2ccccc2)CC1	-83	·	·	·
COc1cccc(NC(=O)Nc2ccc3c(c2)C(=O)N(C)C[C@@H](OC)[C@H](C)CN[C@@H](C)CO3)c1	-87	–	–	–
N#C[C@H]1[C@H](c2ccccc2-c2ccccc2F)[C@H](CO)N1C(=O)C1CCOCC1	–	–	·	·
COc1ccc2c3c([nH]c2c1)[C@H](CO)N(Cc1cc(F)ccc1F)CC31CCN(C(C)=O)CC1	-90	–	·	·
C[C@@H]1CN([C@@H](C)CO)S(=O)(=O)c2ccc(-c3cccc(F)c3)cc2O[C@H]1CN(C)S(C)(=O)=O	–	–	–	–
CCC(C)c1c(O)nc(SCC(=O)Nc2ccc(Cl)cc2)[nH]c1=O (stereo not given)	·	·	–	·
CC(C)C#Cc1ccc2c(c1)O[C@H](CN(C)C(=O)C1CCCCC1)[C@H](C)CN([C@@H](C)CO)S2(=O)=O	–	–	–	–
CN(C)C(=O)C[C@@H]1C[C@H]2c3cc(NC(=O)C4CCC4)ccc3O[C@H]2[C@H](CO)O1	–	35.8	51.6	–
O=C(c1cnc2ccccn12)C(F)(F)SCc1c(Cl)cccc1Cl	·	·	–	·
CCCC#Cc1cnc2c(c1)C(=O)N([C@@H](C)CO)C[C@@H](C)[C@H](CN(C)C(=O)Nc1cc(F)ccc1F)O2	-83	–	–	·
COc1ccc(S(=O)(=O)Nc2ccc3c(c2)C(=O)N([C@@H](C)CO)C[C@H](C)[C@@H](CN(C)C(=O)NC2CCCCC2)OCCCC[C@@H](C)O3)cc1	-87	–	·	–
COc1ccc2c3c([nH]c2c1)[C@H](CO)N(C(=O)Nc1ccc(F)cc1)CC31CN(Cc2ccc(F)cc2)C1	-82	–	·	·
C/C=C/c1ccc([C@@H]2[C@H](CO)N(CC3CC3)C23CN(C(=O)c2ccc4c(c2)OCO4)C3)cc1	-83	–	·	·
C[C@@H]1CCCCO[C@@H](CN(C)C(=O)C2CCCCC2)[C@@H](C)CN([C@@H](C)CO)C(=O)c2cc(NC(=O)C3CCCCC3)ccc2O1	-85	–	–	–
COc1cccc(C#Cc2ccc3c(c2)O[C@H](CN(C)C(C)=O)[C@H](C)CN([C@H](C)CO)S3(=O)=O)c1	–	–	–	–
CCC(C)C(=O)c1c(O)cc2c(c1O)CC(CC=C(C)C)C(C)(C)O2 (stereo not given)	·	·	–	·
COc1ccc(S(=O)(=O)Nc2ccc3c(c2)C(=O)N([C@@H](C)CO)C[C@H](C)[C@@H](CN(C)S(=O)(=O)c2ccccc2)OCCCC[C@@H](C)O3)cc1	-88	–	–	·
CCC(=O)N1[C@H](CO)[C@H](c2ccc(C3=CCCCC3)cc2)[C@H]1CNC1CCCC1	-90	–	·	·
C[C@H]1CN([C@@H](C)CO)C(=O)Cc2cc(NC(=O)c3ccncc3)ccc2O[C@@H]1CN(C)Cc1ccc(C(=O)Nc2ccccc2N)cc1	-86	–	–	·
C[C@H]1CN([C@@H](C)CO)C(=O)CCCn2cc(nn2)CO[C@@H]1CN(C)C(=O)Nc1ccc(N2CCCCC2)cc1	-89!	–	–	–
COc1ccccc1NC(=O)Cn1nc([N+](=O)[O-])c(Br)c1C	·	·	–	·
C=CCNC(=O)[C@@H]1[C@H]2C(=O)O[C@H](c3ccccc3)[C@H](c3ccccc3)N2[C@H](c2ccc(O)cc2)[C@@]12C(=O)Nc1ccccc12	·	·	–	·
